Values without a mark were called inactive. Results filed as inconclusive are left out. Active and inactive are the calls of the source.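 The calls were made as follows, unless noted: active = inhibition over a set limit, the all-compound mean plus 3 SD, in both replicate runs; inconclusive = over that limit in just one replicate run; inactive = at or under that limit in both runs.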

The term viability denotes a read-out of living cells in per cent, often relative to untreated cells. Usually inhibition stands for how much of the control response was suppressed.

The nature of assay [1]: S. cerevisiae growth inhibition in permissive medium (OD615), pilot counter-assay for S. cerevisiae lifespan shortening project, permissive growth control (AID 705;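 active = growth inhibition above 25% in both replicates, a cutoff set 3 SD above the mean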). As to conditions: OD615, 24 h, at 10 µM, stronger effect = higher value. In outline: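 assay system = Saccharomyces cerevisiae strain carrying genetically modified DeaD replicative-lifespan system | medium = SC raffinose/galactose permissive medium | dosing = 10 µM single dose, 0.25% DMSO | schedule = 24 h compound exposure at 30 °C after 4 h pre-growth | measured by = OD at 615 nm | read-out basis = growth inhibition from lowered OD615 after 24 h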

A short description of assay [2]: S. cerevisiae growth inhibition in restrictive medium, OD615, pilot screen, restrictive growth control, yeast lifespan reduction project (AID 706;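 active = growth inhibition above a set limit, 3 SD over mean compound inhibition, in both replicates, cut at about 43% in these data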). Particulars: OD615, 48 h, at 10 µM, stronger effect = higher value. In outline: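 Buffer or medium: CSMM-D glucose medium. Material: genetically modified Saccharomyces cerevisiae, DeaD replicative lifespan assay strain. Times: 48 h compound exposure at 30 °C. Measured by: optical density at 615 nm.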

The nature of assay [3]: doxorubicin toxicity protection in MRP-1 cells – H69AR cells, CellTiter-Glo, duplicate, MRP-1 activator project, pilot screen (AID 807;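 active = viability increase at or above a cutoff of the median across tested compounds plus 3 SD, cut at about 8.5% in these data, passing the limit was not always enough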;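 also: compound pretreatment 18-22 h then 72 h combined with doxorubicin; 0% = doxorubicin alone and 100% = vehicle without doxorubicin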). As to conditions: H69AR viability with doxorubicin, CellTiter-Glo luminescence; at 10 µM; stronger effect = higher value. (Cellular ATP, detected with luciferase, serves as a proxy for viable cell number.)
A short description of assay [4]: viability of PTEN-null HCT116 cells – cell-based, HCT116 clonal line, CellTiter-Glo, pilot screen (AID 824;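 active = viability at or below 27.92% in each of two runs, the all-compound median minus 4 SD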;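 also: 0% = 20 µM Hyamine control and 100% = vehicle cell control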). Particulars: HCT116 PTEN-deleted viability, 60 h, at 10 µM, stronger effect = lower value.
Assay [5] is described as follows: RAM pathway blockade in budding yeast – dse1pr::URA3 reporter, 5-FOA selection, pilot screen (AID 869).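 Also: 0% = DMSO wells with no growth and 100% = 10 µM 1-NA-PP1 with full growth; RAM network block rescues cells from 5-FOA so hits raise OD615 growth.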 As to conditions: S. cerevisiae dse1pr::URA3 5-FOA growth, OD615, 2 d; at 10 µM; stronger effect = higher value; strain carries analog-sensitive mutant Cbk1 kinase.
Assay [6] is described as follows: RAM signaling pathway blockade in yeast – S. cerevisiae, Pdr1DBD-CYC8 efflux-inhibited sensitized strain, primary screen (AID 1298;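 active = RAM network inhibition above 8.4% in each of two replicates, 3 SD over the compound average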;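 also: 0% = DMSO untreated cells without growth and 100% = 10 µM 1-NA-PP1 full growth; higher means more yeast growth rescued from 5-FOA killing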). As to conditions: S. cerevisiae cbk1-as DSE1-URA3 strain, 5-FOA growth OD615, 2 d; at 50 µM; stronger effect = higher value.

As for `O=C(CN1C(=O)c2ccccc2S1(=O)=O)N1CCN(c2ccccc2F)CC1`, the results for the growth inhibition in assay [1] and in assay [2] were 0.11% and 5.53%, respectively. In addition, the viability increase in assay [3] is -3.37%. For the same compound, the viability in assay [4] was 101%. For the same compound, in assay [5], the inhibition is 2.07%. In addition, the RAM network inhibition in assay [6] is 2.92%.
On to `CCCCNC(=O)NS(=O)(=O)c1ccc(NS(=O)(=O)c2ccccc2)cc1`, for which the growth inhibition in assay [1] is -10.8%; in assay [2] it was -7.74%. Moreover, the viability increase in assay [3] is -0.52%. Moreover, the viability in assay [4] was 98.4%. Also, in assay [5], the inhibition is 2.14%. For the same compound, in assay [6], the RAM network inhibition is 4.35%.
For the compound `Cc1cc(OCCCCCNCCO)ccc1Cl`, the growth inhibition in assay [1] was -5.31%; in assay [2] it was -3.71%. The viability increase in assay [3] is -4.62%. Besides, the viability in assay [4] was 78%. Further, the inhibition in assay [5] was 2.05%. Further, the RAM network inhibition in assay [6] is 1.6%.
Turning to `CCN1C(=S)SC(=O)C1=C1C=C(C)N(CCO)C(C)=C1`, the growth inhibition in assay [1] is 1.7%; in assay [2] it was 23.4%. Besides, the viability increase in assay [3] was -2.35%. The viability in assay [4] is 95.3%. In addition, the inhibition in assay [5] is 1.45%. Further, the RAM network inhibition in assay [6] is 0.11%.
For `COc1cc(NC(=O)C2CC2)c(C(=O)O)cc1OC`, the results for the growth inhibition in assay [1] and in assay [2] were -3.4% and 7.62%, respectively. Besides, the viability increase in assay [3] was -2.58%. Moreover, the viability in assay [4] was 100%. Moreover, the inhibition in assay [5] was 1.68%. Further, the RAM network inhibition in assay [6] was -0.36%.
On to `CCCCn1c(=NC(=O)c2ccco2)c(C(=O)OCC)cc2c(=O)n3ccccc3nc21`, for which the results for the growth inhibition in assay [1] and in assay [2] were 1.16% and 6.8%, respectively. Besides, in assay [3], the viability increase was -6.94%. In assay [4], the viability was 20.3% (active). For the same compound, the inhibition in assay [5] was 0.795%. In assay [6], the RAM network inhibition was 1.9%.
For the compound `O=C(CCCC(=O)N1CCCc2ccccc21)N1CCCc2ccccc21`, the figures for the growth inhibition in assay [1] and in assay [2] were -8.11% and -5.5%, respectively. Moreover, the viability increase in assay [3] is -4.74%. Besides, the viability in assay [4] was 95.3%. For the same compound, the inhibition in assay [5] was 2.04%. The RAM network inhibition in assay [6] was 1.5%.
On to `CCN(CC)S(=O)(=O)c1ccc2oc(C(=O)NCc3ccc(F)cc3)c(C)c2c1`, for which the growth inhibition in assay [1] was -10.9%; in assay [2], 12.4%. Also, the viability increase in assay [3] was -6.59%. Further, the viability in assay [4] is 60.6%. In addition, the inhibition in assay [5] was 1.37%. The RAM network inhibition in assay [6] was 7.7%.
Take `O=C1CC(c2ccccc2)c2cc(O)ccc2O1` (stereo not drawn): the growth inhibition was -23.7% in assay [1] and -23% in assay [2]. In assay [3], the viability increase is 3.84%. Further, in assay [4], the viability is 69.2%. The inhibition in assay [5] was 1.45%. The RAM network inhibition in assay [6] is 2.58%.
Regarding `CS(=O)(=O)NCCSCc1ccc(Cl)cc1`, the growth inhibition is -8.71% in assay [1] and -3.54% in assay [2]. Moreover, in assay [3], the viability increase is -0.89%. The viability in assay [4] was 97.9%. Further, the inhibition in assay [5] is 1.62%. In assay [6], the RAM network inhibition is 4.47%.
In the case of `CCCCS(=O)CC(CS(=O)CCCC)OC(=O)c1ccc(C)cc1` (stereo not drawn), the growth inhibition in assay [1] was -10.6%; in assay [2], -7.7%. In assay [3], the viability increase was -1.14%. Also, in assay [4], the viability was 96.3%. For the same compound, the inhibition in assay [5] was 1.73%. Moreover, in assay [6], the RAM network inhibition was 0.87%.
Regarding `O=C(Nc1cccnc1)c1ccc(CN2CCc3ccccc3C2)cc1`, the growth inhibition in assay [1] is -3.88%; in assay [2], -5.93%. Besides, the viability increase in assay [3] was -2.11%. Further, in assay [4], the viability is 93.3%. Further, the inhibition in assay [5] was 2.54%. Also, the RAM network inhibition in assay [6] was 2.06%.
As for `COc1ccc(NC2CS(=O)(=O)CC2NCc2ccco2)cc1` (stereo not drawn), the growth inhibition in assay [1] was 3.62%; in assay [2], -15.4%. Besides, the viability increase in assay [3] was -4.04%. Besides, the viability in assay [4] is 96.2%. For the same compound, the inhibition in assay [5] is 1.94%. Also, the RAM network inhibition in assay [6] was 4.2%.
Take `Cc1ccc(S(=O)(=O)c2nc(-c3ccc(F)cc3)oc2SCC(=O)NCC2CCCO2)cc1` (stereo not drawn): the growth inhibition in assay [1] was 8.03%; in assay [2] it was -4.51%. For the same compound, in assay [3], the viability increase was -7.96%. In addition, the viability in assay [4] is 15.3% (active). For the same compound, in assay [5], the inhibition was 0.69%. For the same compound, in assay [6], the RAM network inhibition was 10.9%.
In the case of `C/C(=C1/SC(=S)N(CCC(=O)O)C1=O)c1ccc(O)cc1`, the values for the growth inhibition in assay [1] and in assay [2] were -5.09% and -8.91%, respectively. Also, in assay [3], the viability increase was 1.4%. For the same compound, the viability in assay [4] was 98.1%. For the same compound, the inhibition in assay [5] is 1.2%. Besides, the RAM network inhibition in assay [6] was 0.45%.
As to `COc1cc(C(C)=O)ccc1OC(=O)C(C)N1C(=O)c2ccccc2C1=O` (stereo not drawn), the growth inhibition is -17.5% in assay [1] and -5.68% in assay [2]. The viability increase in assay [3] is -2.73%. In addition, in assay [4], the viability was 93.9%. The inhibition in assay [5] was 1.02%. Also, the RAM network inhibition in assay [6] was 3.8%.
Turning to `COC(=O)c1c(NC(=O)Cc2cccs2)sc(C)c1C`, the figures for the growth inhibition in assay [1] and in assay [2] were 2.9% and 6.72%, respectively. The viability increase in assay [3] was -4.9%. In addition, the viability in assay [4] was 87%. Moreover, in assay [5], the inhibition was 1.54%. Moreover, the RAM network inhibition in assay [6] was 9.13%.
For the compound `O=c1cc(NCc2ccco2)c2ccccc2o1`, the figures for the growth inhibition in assay [1] and in assay [2] were -2.07% and -3.13%, respectively. In addition, in assay [3], the viability increase is -4.38%. In assay [4], the viability is 96.7%. Further, the inhibition in assay [5] is 1.84%. Also, in assay [6], the RAM network inhibition was 1.33%.

(Values after PubChem BioAssay.)
